{"source": "ChEMBL document CHEMBL1126048", "about": "“Synthesis and pharmacological investigation of the enantiomers of muscarone and allomuscarone” (J Med Chem, 1992)", "key": {"Cavia porcellus [1]": {"species": "Cavia porcellus", "assay": "In vitro potency against muscarinic preparation from guinea pig atria.", "type": "functional", "how_it_was_run": "(§1)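 Isolated tissues: guinea pig atria, ileum and trachea, and rat jejunum and bladder. Agonist concentration–response curves were run, with potency expressed as −log EC50. Values are means ± SEM of six to nine experiments.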"}, "Cavia porcellus [2]": {"species": "Cavia porcellus", "assay": "In vitro potency against muscarinic preparation from guinea pig ileum.", "type": "functional", "how_it_was_run": "as §1"}, "[3]": {"biological_target": "T1, Muscarinic acetylcholine receptor M1 (Rattus norvegicus) (UniProt P08482)", "T1 sequence (whole entry)": "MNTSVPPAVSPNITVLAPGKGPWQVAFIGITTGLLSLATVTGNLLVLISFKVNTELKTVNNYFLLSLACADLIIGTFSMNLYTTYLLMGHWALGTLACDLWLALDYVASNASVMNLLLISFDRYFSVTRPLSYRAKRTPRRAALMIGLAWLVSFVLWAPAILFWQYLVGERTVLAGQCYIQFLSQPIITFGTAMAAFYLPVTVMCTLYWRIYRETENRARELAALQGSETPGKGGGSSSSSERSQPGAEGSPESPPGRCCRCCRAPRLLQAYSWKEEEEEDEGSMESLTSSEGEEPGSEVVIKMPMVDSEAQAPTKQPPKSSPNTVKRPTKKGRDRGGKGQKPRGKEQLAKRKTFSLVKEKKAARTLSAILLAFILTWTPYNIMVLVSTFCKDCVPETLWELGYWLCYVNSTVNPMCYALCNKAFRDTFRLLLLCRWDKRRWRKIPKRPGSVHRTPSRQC", "conditions": "Cerebral cortex"}, "Cavia porcellus [4]": {"species": "Cavia porcellus", "assay": "In vitro potency against muscarinic preparation from guinea pig trachea.", "type": "functional", "how_it_was_run": "as §1"}, "Rattus norvegicus [5]": {"species": "Rattus norvegicus", "assay": "Hill coefficient for affinity to M1 muscarinic receptor of rat cerebral cortex"}, "Rattus norvegicus [6]": {"species": "Rattus norvegicus", "assay": "Hill coefficient for affinity to M3 muscarinic receptor of rat cerebral cortex"}, "Rattus norvegicus [7]": {"species": "Rattus norvegicus", "assay": "In vitro potency against muscarinic preparation from rat bladder.", "type": "functional", "how_it_was_run": "as §1"}, "Rattus norvegicus [8]": {"species": "Rattus norvegicus", "assay": "Hill coefficient for affinity to M2 muscarinic receptor of rat cerebral cortex"}, "Rattus norvegicus [9]": {"species": "Rattus norvegicus", "assay": "In vitro potency against muscarinic preparation from rat jejunum.", "type": "functional", "how_it_was_run": "as §1"}, "Cavia porcellus [10]": {"species": "Cavia porcellus", "assay": "In vitro potency against muscarinic preparation from guinea pig trachea", "type": "functional", "how_it_was_run": "as §1"}, "Rattus norvegicus [11]": {"species": "Rattus norvegicus", "assay": "In vitro potency against muscarinic preparation from rat jejunum", "type": "functional", "how_it_was_run": "as §1"}, "Cavia porcellus [12]": {"species": "Cavia porcellus", "assay": "In vitro potency against muscarinic preparation from guinea pig ileum", "type": "functional", "how_it_was_run": "as §1"}, "Cavia porcellus [13]": {"species": "Cavia porcellus", "assay": "In vitro potency against muscarinic preparation from guinea pig atria", "type": "functional", "how_it_was_run": "as §1"}, "[14]": {"biological_target": "T1, Muscarinic acetylcholine receptor M1 (Rattus norvegicus)", "conditions": "Cerebral cortex", "remark": "listed apart in the source"}}, "data": [{"smiles": "C[C@H]1O[C@@H](C[N+](C)(C)C)C[C@@H]1O", "values": [{"measurement": "EC50", "setting": "Cavia porcellus [1]", "result": 6.76, "unit": "µM"}, {"measurement": "EC50", "setting": "Cavia porcellus [2]", "result": 2.4, "unit": "µM"}, {"measurement": "nH", "setting": "[3]", "result": 0.76}]}, {"smiles": "C[C@H]1O[C@@H](C[N+](C)(C)C)CC1=O.[I-]", "values": [{"measurement": "EC50", "setting": "Cavia porcellus [4]", "result": 0.49, "unit": "µM"}, {"measurement": "EC50", "setting": "Cavia porcellus [1]", "result": 0.501, "unit": "µM"}, {"measurement": "nH", "setting": "Rattus norvegicus [5]", "result": 1}, {"measurement": "nH", "setting": "Rattus norvegicus [6]", "result": 1}, {"measurement": "EC50", "setting": "Rattus norvegicus [7]", "result": 3.55, "unit": "µM"}, {"measurement": "EC50", "setting": "Cavia porcellus [2]", "result": 0.302, "unit": "µM"}, {"measurement": "nH", "setting": "Rattus norvegicus [8]", "result": 0.6}]}, {"smiles": "C[C@H]1O[C@H](C[N+](C)(C)C)CC1=O.[I-]", "values": [{"measurement": "EC50", "setting": "Rattus norvegicus [9]", "result": 0.661, "unit": "µM"}, {"measurement": "EC50", "setting": "Cavia porcellus [1]", "result": 0.229, "unit": "µM"}, {"measurement": "nH", "setting": "Rattus norvegicus [5]", "result": 0.89}, {"measurement": "nH", "setting": "Rattus norvegicus [6]", "result": 0.9}, {"measurement": "EC50", "setting": "Rattus norvegicus [7]", "result": 2, "unit": "µM"}, {"measurement": "EC50", "setting": "Cavia porcellus [2]", "result": 0.148, "unit": "µM"}, {"measurement": "nH", "setting": "Rattus norvegicus [8]", "result": 0.63}]}, {"smiles": "C[C@@H]1O[C@H](C[N+](C)(C)C)CC1=O.[I-]", "values": [{"measurement": "nH", "setting": "Rattus norvegicus [5]", "result": 0.79}, {"measurement": "nH", "setting": "Rattus norvegicus [6]", "result": 0.78}, {"measurement": "EC50", "setting": "Cavia porcellus [10]", "result": 0.00112, "unit": "µM"}, {"measurement": "EC50", "setting": "Rattus norvegicus [11]", "result": 0.00741, "unit": "µM"}, {"measurement": "EC50", "setting": "Cavia porcellus [12]", "result": 0.000794, "unit": "µM"}, {"measurement": "nH", "setting": "Rattus norvegicus [8]", "result": 0.58}, {"measurement": "EC50", "setting": "Cavia porcellus [13]", "result": 0.0012, "unit": "µM"}]}, {"smiles": "C[C@@H]1O[C@H](C[N+](C)(C)C)C[C@H]1O", "values": [{"measurement": "EC50", "setting": "Cavia porcellus [1]", "result": 0.0204, "unit": "µM"}, {"measurement": "EC50", "setting": "Cavia porcellus [2]", "result": 0.00741, "unit": "µM"}, {"measurement": "nH", "setting": "[14]", "result": 1}]}, {"smiles": "C[C@@H]1O[C@@H](C[N+](C)(C)C)CC1=O.[I-]", "values": [{"measurement": "EC50", "setting": "Rattus norvegicus [9]", "result": 0.0204, "unit": "µM"}, {"measurement": "EC50", "setting": "Cavia porcellus [1]", "result": 0.00513, "unit": "µM"}, {"measurement": "nH", "setting": "Rattus norvegicus [5]", "result": 0.74}, {"measurement": "nH", "setting": "Rattus norvegicus [6]", "result": 0.92}, {"measurement": "EC50", "setting": "Rattus norvegicus [7]", "result": 0.105, "unit": "µM"}, {"measurement": "EC50", "setting": "Cavia porcellus [2]", "result": 0.00347, "unit": "µM"}, {"measurement": "nH", "setting": "Rattus norvegicus [8]", "result": 0.58}]}]}
